Reference: ChEMBL document CHEMBL1157912, “Impact of nature and length of linker incorporated in agonists on toll-like receptor 9-mediated immune responses” (J Med Chem, 2010)

Columns and labels:
[1] = biological target: T1, Toll-like receptor 9 (Homo sapiens) (UniProt Q9NR96); assay: Induction of TLR9-mediated immune stimulation in human PBMC assessed as RANTES production at 2 ug/ml after 24 hrs by luminex multiplex assay (RVb = 0.05 +/- 0.04 ng/ml)
T1 sequence (whole entry): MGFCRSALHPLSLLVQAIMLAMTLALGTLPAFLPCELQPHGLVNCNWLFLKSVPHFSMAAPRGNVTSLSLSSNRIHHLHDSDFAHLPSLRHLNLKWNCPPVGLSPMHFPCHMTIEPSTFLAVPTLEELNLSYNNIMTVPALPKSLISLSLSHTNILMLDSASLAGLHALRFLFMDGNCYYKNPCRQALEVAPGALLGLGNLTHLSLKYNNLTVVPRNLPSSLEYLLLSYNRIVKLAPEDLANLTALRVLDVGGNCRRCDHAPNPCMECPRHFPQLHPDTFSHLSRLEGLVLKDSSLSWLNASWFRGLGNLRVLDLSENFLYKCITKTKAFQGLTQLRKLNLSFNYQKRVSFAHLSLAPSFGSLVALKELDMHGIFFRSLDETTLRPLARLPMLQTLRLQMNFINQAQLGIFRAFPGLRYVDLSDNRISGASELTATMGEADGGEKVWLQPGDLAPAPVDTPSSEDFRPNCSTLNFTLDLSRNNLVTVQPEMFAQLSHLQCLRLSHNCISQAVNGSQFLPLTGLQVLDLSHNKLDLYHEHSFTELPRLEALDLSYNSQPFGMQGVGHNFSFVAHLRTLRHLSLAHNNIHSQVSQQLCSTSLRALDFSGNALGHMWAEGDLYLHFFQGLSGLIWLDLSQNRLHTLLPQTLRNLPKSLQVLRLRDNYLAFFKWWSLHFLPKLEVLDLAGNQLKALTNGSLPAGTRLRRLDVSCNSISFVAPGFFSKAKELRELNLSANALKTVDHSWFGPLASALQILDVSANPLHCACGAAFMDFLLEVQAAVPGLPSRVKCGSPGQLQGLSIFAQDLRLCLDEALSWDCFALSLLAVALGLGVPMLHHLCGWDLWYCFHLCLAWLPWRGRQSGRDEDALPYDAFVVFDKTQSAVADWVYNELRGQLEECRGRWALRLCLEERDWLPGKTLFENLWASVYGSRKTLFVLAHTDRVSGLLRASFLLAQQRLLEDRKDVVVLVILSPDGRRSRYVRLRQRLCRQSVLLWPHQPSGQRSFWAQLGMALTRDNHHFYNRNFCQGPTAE

[2] = biological target: T1, Toll-like receptor 9 (Homo sapiens); assay: Induction of TLR9-mediated immune stimulation in human PBMC assessed as MIP1beta production at 2 ug/ml after 24 hrs by luminex multiplex assay (RVb = 0.03 +/- 0.02 ng/ml)
[3] = biological target: T1, Toll-like receptor 9 (Homo sapiens); assay: Induction of TLR9-mediated human B cell proliferation assessed as [3H]thymidine uptake after 56 hrs by scintillation counting
Summary of the method: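 B cells were purified from human PBMCs (healthy volunteers), about 1 × 10⁵ cells, and stimulated with various agonist concentrations for 56 h. Cells were then pulsed with 0.75 μCi [³H]-thymidine and harvested 16 h later. Incorporation was counted by scintillation and reported as cpm.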

[4] = biological target: T1, Toll-like receptor 9 (Homo sapiens); assay: Induction of TLR9-mediated immune stimulation in human PBMC assessed as MIP1alpha production at 2 ug/ml after 24 hrs by luminex multiplex assay (RVb = 0.01 ng/ml)
[5] = biological target: T1, Toll-like receptor 9 (Homo sapiens); assay: Induction of TLR9-mediated immune stimulation in human PBMC assessed as IL12 production at 10 ug/ml after 24 hrs by luminex multiplex assay (RVb = 0.00 ng/ml)
[6] = biological target: T1, Toll-like receptor 9 (Homo sapiens); assay: Induction of TLR9-mediated immune stimulation in human PBMC assessed as RANTES production at 10 ug/ml after 24 hrs by luminex multiplex assay (RVb = 0.05 +/- 0.04 ng/ml)
[7] = biological target: T2, Toll-like receptor 9 (Mus musculus) (UniProt Q9EQU3); assay: Induction of TLR9-mediated IL6 production in C57BL/6 mouse spleen cells after 24 hrs by ELISA; assay type: cell-based
T2 sequence (whole entry): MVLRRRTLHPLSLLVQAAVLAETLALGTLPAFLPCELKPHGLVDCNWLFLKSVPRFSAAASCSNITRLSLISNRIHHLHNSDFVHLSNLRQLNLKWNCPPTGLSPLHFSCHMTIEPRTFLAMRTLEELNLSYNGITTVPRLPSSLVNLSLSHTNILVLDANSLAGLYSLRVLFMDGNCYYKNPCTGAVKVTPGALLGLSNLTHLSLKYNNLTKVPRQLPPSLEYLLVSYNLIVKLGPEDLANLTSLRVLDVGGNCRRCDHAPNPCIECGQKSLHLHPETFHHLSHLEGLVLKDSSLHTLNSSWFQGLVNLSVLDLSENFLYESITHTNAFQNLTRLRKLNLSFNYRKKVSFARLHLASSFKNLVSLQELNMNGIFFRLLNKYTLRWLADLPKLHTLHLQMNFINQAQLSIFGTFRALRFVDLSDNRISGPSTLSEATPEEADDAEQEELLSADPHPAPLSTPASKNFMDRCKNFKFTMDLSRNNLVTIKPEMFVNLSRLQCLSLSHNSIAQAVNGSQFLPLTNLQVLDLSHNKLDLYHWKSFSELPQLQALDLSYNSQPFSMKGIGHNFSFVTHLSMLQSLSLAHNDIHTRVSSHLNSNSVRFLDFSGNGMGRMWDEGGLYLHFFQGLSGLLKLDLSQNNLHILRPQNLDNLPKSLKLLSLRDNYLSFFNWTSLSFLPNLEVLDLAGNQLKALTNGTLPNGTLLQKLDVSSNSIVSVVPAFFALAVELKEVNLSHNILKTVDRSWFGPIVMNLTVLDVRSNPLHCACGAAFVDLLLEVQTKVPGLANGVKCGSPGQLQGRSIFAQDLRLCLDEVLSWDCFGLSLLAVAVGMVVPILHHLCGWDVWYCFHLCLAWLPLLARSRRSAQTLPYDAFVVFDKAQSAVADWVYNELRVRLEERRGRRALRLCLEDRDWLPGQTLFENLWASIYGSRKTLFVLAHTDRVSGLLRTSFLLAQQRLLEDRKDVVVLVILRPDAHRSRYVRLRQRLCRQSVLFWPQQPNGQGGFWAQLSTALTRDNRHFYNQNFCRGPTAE
Summary of the method: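 C57BL/6 mouse spleen cells were cultured with agonists at 0.1, 0.3, 1, 3 and 10 μg/mL for 24 h. Secreted IL-12 and IL-6 in the supernatants were measured by ELISA. Values are averages of triplicate wells from one representative of at least two independent experiments.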

[8] = biological target: T1, Toll-like receptor 9 (Homo sapiens); assay: Induction of TLR9-mediated immune stimulation in human PBMC assessed as IL1Ralpha production at 10 ug/ml after 24 hrs by luminex multiplex assay (RVb = 0.12 +/- 0.03 ng/ml)
[9] = biological target: T1, Toll-like receptor 9 (Homo sapiens); assay: Induction of TLR9-mediated immune stimulation in human PBMC assessed as IP10 production at 2 ug/ml after 24 hrs by luminex multiplex assay (RVb = 0.00 ng/ml)
[10] = biological target: T1, Toll-like receptor 9 (Homo sapiens); assay: Induction of TLR9-mediated immune stimulation in human PBMC assessed as IL2R production at 10 ug/ml after 24 hrs by luminex multiplex assay (RVb = 0.02 +/- 0.01 ng/ml)

Row | Activity [1] | Activity [2] | Activity [3] | Activity [4] | Activity [5] | Activity [6] | Activity [7] | Activity [8] | Activity [9] | Activity [10] | Structure (SMILES)
1 | 0.5 ng/mL | 0.12 ng/mL | Dose-dependent effect | 0.05 ng/mL | 0.21 ng/mL | 2.26 ng/mL | Dose-dependent effect | 109 ng/mL | 0.01 ng/mL | 0.29 ng/mL | Cc1cn([C@H]2C[C@H](O[C@@H]3C[C@@H](O)C[C@@H](OP(=O)(S)O[C@H]4C[C@H](n5cc(C)c(=O)[nH]c5=O)O[C@@H]4COP(=O)(S)O[C@H]4[C@@H](O)[C@H](n5ccc(N)nc5=O)O[C@@H]4COP(=O)(S)O[C@H]4C[C@H](n5cc(C)c(=O)[nH]c5=O)O[C@@H]4COP(=O)(S)O[C@H]4C[C@H](n5cc(C)c(=O)[nH]c5=O)O[C@@H]4COP(=O)(S)O[C@H]4C[C@H](n5ccc6c(=O)[nH]c(N)nc65)O[C@@H]4COP(=O)(S)O[C@H]4[C@@H](O)[C@H](n5ccc(N)nc5=O)O[C@@H]4COP(=O)(S)O[C@H]4C[C@H](n5cc(C)c(=O)[nH]c5=O)O[C@@H]4COP(=O)(S)O[C@H]4[C@@H](O)[C@H](n5cnc6c(=O)[nH]c(N)nc65)O[C@@H]4COP(=O)(S)O[C@H]4C[C@H](n5cc(C)c(=O)[nH]c5=O)O[C@@H]4COP(=O)(S)O[C@H]4[C@@H](O)[C@H](n5ccc(N)nc5=O)O[C@@H]4COP(=O)(S)O[C@H]4C[C@H](n5cc(C)c(=O)[nH]c5=O)O[C@@H]4CO)C3)[C@@H](COP(=O)(S)O[C@H]3[C@@H](O)[C@H](n4ccc(N)nc4=O)O[C@@H]3COP(=O)(S)O[C@H]3C[C@H](n4cc(C)c(=O)[nH]c4=O)O[C@@H]3COP(=O)(S)O[C@H]3C[C@H](n4cc(C)c(=O)[nH]c4=O)O[C@@H]3COP(=O)(S)O[C@H]3C[C@H](n4ccc5c(=O)[nH]c(N)nc54)O[C@@H]3COP(=O)(S)O[C@H]3[C@@H](O)[C@H](n4ccc(N)nc4=O)O[C@@H]3COP(=O)(S)O[C@H]3C[C@H](n4cc(C)c(=O)[nH]c4=O)O[C@@H]3COP(=O)(S)O[C@H]3[C@@H](O)[C@H](n4cnc5c(=O)[nH]c(N)nc54)O[C@@H]3COP(=O)(S)O[C@H]3C[C@H](n4cc(C)c(=O)[nH]c4=O)O[C@@H]3COP(=O)(S)O[C@H]3[C@@H](O)[C@H](n4ccc(N)nc4=O)O[C@@H]3COP(=O)(S)O[C@H]3C[C@H](n4cc(C)c(=O)[nH]c4=O)O[C@@H]3CO)O2)c(=O)[nH]c1=O (stereo not given in full)
2 | 0.7 ng/mL | 0.08 ng/mL | Dose-dependent effect | 0.04 ng/mL | 0.15 ng/mL | 1.09 ng/mL | Dose-dependent effect | 69.9 ng/mL | 0.02 ng/mL | 0.17 ng/mL | Cc1cn([C@H]2C[C@H](OCCOCCOCCOCCOP(=O)(S)O[C@H]3C[C@H](n4cc(C)c(=O)[nH]c4=O)O[C@@H]3COP(=O)(S)O[C@H]3[C@@H](O)[C@H](n4ccc(N)nc4=O)O[C@@H]3COP(=O)(S)O[C@H]3C[C@H](n4cc(C)c(=O)[nH]c4=O)O[C@@H]3COP(=O)(S)O[C@H]3C[C@H](n4cc(C)c(=O)[nH]c4=O)O[C@@H]3COP(=O)(S)O[C@H]3C[C@H](n4ccc5c(=O)[nH]c(N)nc54)O[C@@H]3COP(=O)(S)O[C@H]3[C@@H](O)[C@H](n4ccc(N)nc4=O)O[C@@H]3COP(=O)(S)O[C@H]3C[C@H](n4cc(C)c(=O)[nH]c4=O)O[C@@H]3COP(=O)(S)O[C@H]3[C@@H](O)[C@H](n4cnc5c(=O)[nH]c(N)nc54)O[C@@H]3COP(=O)(S)O[C@H]3C[C@H](n4cc(C)c(=O)[nH]c4=O)O[C@@H]3COP(=O)(S)O[C@H]3[C@@H](O)[C@H](n4ccc(N)nc4=O)O[C@@H]3COP(=O)(S)O[C@H]3C[C@H](n4cc(C)c(=O)[nH]c4=O)O[C@@H]3CO)[C@@H](COP(=O)(S)O[C@H]3[C@@H](O)[C@H](n4ccc(N)nc4=O)O[C@@H]3COP(=O)(S)O[C@H]3C[C@H](n4cc(C)c(=O)[nH]c4=O)O[C@@H]3COP(=O)(S)O[C@H]3C[C@H](n4cc(C)c(=O)[nH]c4=O)O[C@@H]3COP(=O)(S)O[C@H]3C[C@H](n4ccc5c(=O)[nH]c(N)nc54)O[C@@H]3COP(=O)(S)O[C@H]3[C@@H](O)[C@H](n4ccc(N)nc4=O)O[C@@H]3COP(=O)(S)O[C@H]3C[C@H](n4cc(C)c(=O)[nH]c4=O)O[C@@H]3COP(=O)(S)O[C@H]3[C@@H](O)[C@H](n4cnc5c(=O)[nH]c(N)nc54)O[C@@H]3COP(=O)(S)O[C@H]3C[C@H](n4cc(C)c(=O)[nH]c4=O)O[C@@H]3COP(=O)(S)O[C@H]3[C@@H](O)[C@H](n4ccc(N)nc4=O)O[C@@H]3COP(=O)(S)O[C@H]3C[C@H](n4cc(C)c(=O)[nH]c4=O)O[C@@H]3CO)O2)c(=O)[nH]c1=O (stereo not given in full)
